Compound activity deposited in PubChem by Broad Institute.
FGF22 binding = binders of human FGF22 protein, primary screen, FGF22 synaptogenesis inhibitor project, biophysical, thermal shift, single point. recombinant FGF22 thermal shift, SYPRO orange fluorescence; percent of sucrose octasulfate shift, DMSO zero. activity (Tm shift, normalised), % at 9.99 µM. 1.5% of 340,000 active. Fibroblast growth factor 22 (Homo sapiens), Q9HCT0;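 active = mean Tm shift, scaled 0 neutral to 100 positive control, at about 1.3% or above, every replicate too, limit read from the data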
SIRT5 block = SIRT5 desuccinylase inhibitors, primary screen, biochemical, fluorescence imaging, single point, set 5 | NAD-dependent protein deacylase sirtuin-5, mitochondrial (Homo sapiens), Q9NXA8 | Purified SirT5, succinyl-peptide AMC, trypsin-coupled fluorescence | inhibition, % at 15 µM | 1.1% of 330,000 active | AID 652115, 2013; in the data active = inhibition above about 15%
Target sequence (Q9NXA8 whole entry, looked up): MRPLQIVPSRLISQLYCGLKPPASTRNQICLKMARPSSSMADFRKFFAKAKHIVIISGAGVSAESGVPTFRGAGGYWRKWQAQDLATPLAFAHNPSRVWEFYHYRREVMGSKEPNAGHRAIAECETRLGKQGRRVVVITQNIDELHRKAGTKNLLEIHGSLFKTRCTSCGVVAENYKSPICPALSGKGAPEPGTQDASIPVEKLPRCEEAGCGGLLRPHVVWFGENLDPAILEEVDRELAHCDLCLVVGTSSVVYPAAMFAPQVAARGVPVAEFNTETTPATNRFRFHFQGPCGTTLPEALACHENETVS
ARNT TACC3 PPI = disruptors of ARNT/TACC3 protein interaction, primary screen, biochemical, AlphaScreen, single concentration; 0.66% of 390,000 active; inhibition, % at 9.99 µM; AlphaScreen His-ARNT PAS-B/GST-TACC3 binding, luminescence; TACC3 fragment carries E629A point mutation;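 active = mean inhibition of replicates at least 50% and at least half of replicates each reaching 50%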;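 note: 0% = complete ARNT plus TACC3 wells and 100% = ARNT alone without TACC3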
FN deposition inh = inhibitors of fibronectin matrix deposition, primary screen, AH1F cells, Alexa488-fibronectin fluorescence, plate reader. inhibition, % at 12.6 µM. AH1F fibroblasts, overnight. 0.086% of 350,000 active;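 active = mean inhibition across replicates of 30% or more, regardless of how many single replicates reach that level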;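 note: positive control wells lacked labelled fibronectin entirely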
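Material: AH1F fibroblast monolayer depositing Alexa488-labelled fibronectin into matrix / Amount: 10000 AH1F cells per well / Signal: fluorescence 485/525 nm / Medium: DMEM, 2% serum / Compound: single dose, pinned / Incubation: 1 h cell adhesion before compound, then overnight fibronectin incubation / Reagent: Alexa488-FN, 24 nM final / Read-out: inhibition of fibronectin deposition signal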
DENV2 CPE = inhibitors of DENV2 cytopathic effect, primary screen, cell-based, plate reader, single concentration. DENV2-infected cells, cytopathic effect rescue. CPE inhibition, % at 9.99 µM. 1.7% of 350,000 active. AID 651640, 2012; in the data active = CPE inhibition above about 20%, passing the limit was not always enough; tested in BHK-21 cells;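 note: 0% = median of neutral control wells and 100% = median of positive control wells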
XiGFP reactiv = activators of inactive X chromosome reactivation, primary screen, imaging, XiGFP fibroblasts, GFP high-content imaging, set 2 | AID 743238, 2013 | XiGFP mouse fibroblasts, % GFP-positive cells imaging, 3 d; cells co-treated with 5-aza-dC sensitizer; scaled so ellipticine positive control = 100% | 0.055% of 360,000 active | activation, % at 7.58 µM;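 active = mean normalized replicate activation at least 10% and every replicate at or above 10%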;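 note: 0% = median of on-plate neutral control wells and 100% = ellipticine 6 µM median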
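System: 68-5-11 XiGFP fibroblast line; Timing: 3 days compound exposure; Compound dosing: one concentration, pinned; Benchmarks: positive control ellipticine, 6 µM final; Buffer or medium: DMEM containing 5-aza-dC.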
The depositor's hits bear a star; u = inconclusive; x = no result shown. Only some compounds are listed: those with a hit (about 3.8% of all), similar ones and a draw of the others.

SMILES	FGF22 binding	SIRT5 block	ARNT TACC3 PPI	FN deposition inh	DENV2 CPE	XiGFP reactiv
C=CCn1ncc(OC)c(Cl)c1=O	0	24*	-4	x	1	x
COc1ccc(OCCSc2nc(C)c(Cc3ccccc3)c(=O)[nH]2)cc1	0	-6	-10	0	-3	0
CCS(=O)(=O)N1CC2(C1)[C@H](c1ccccc1)[C@@H](CO)N2C(=O)C1CCCC1	x	-2	x	-9	-1	0
O=[N+]([O-])c1cc(S(=O)(=O)Nc2ccccc2)ccc1N1CCN(c2ccccc2)CC1	0	-2	x	-56	x	0
COc1cccc(S(=O)(=O)N2C[C@@H](O)COC[C@H]3O[C@H](CC(=O)N4CCN(C)CC4)CC[C@@H]32)c1	0	-2	11	-17	20*	0
CSc1ccc(-c2nc(CSCC(=O)N3CCOCC3)c(C)o2)cc1	x	-4	5	7	x	x
COc1ccc(COC[C@@]23Oc4ccccc4[C@@H](NC(=O)N2C)[C@H]3CO)cc1	-1	-2	-2	x	6	x
CCCNC(=O)Nc1ccc2c(c1)C(=O)N(C)[C@H]1CC[C@H](CC(=O)NC3CCC3)O[C@@H]1CO2	0	1	-14	-28	u	0
COc1ccc(C(=O)Nc2ccc(NC(=O)c3cccs3)c(OC)c2)cc1Cl	0	0	3	1	4	0
CCc1nc(SCC(=O)Nc2nc3c(s2)CCCC3)c2ccccc2n1	x	x	-10	x	x	x
CC(NC(=O)C(c1ccccc1)c1ccccc1)C(=O)N1CCCCC1 (configuration not stated)	43*	x	3	x	-2	0
C[C@H]1CCCCO[C@H](CN(C)C(=O)Nc2ccc3c(c2)OCO3)[C@@H](C)CN([C@@H](C)CO)C(=O)c2cc(NC(=O)NC3CCCCC3)ccc2O1	0	x	9	x	85*	0
CCN1C(C)=C(C)S/C1=C1\SC(=S)N(NC(C)=O)C1=O	0	0	-8	-1	-5	0
O=C(Nc1ccccc1F)N1CC(=O)N2[C@H](CO)[C@@H](c3ccc(C#Cc4ccc(F)cc4)cc3)[C@@H]2C1	x	9	x	x	22*	0
CCOc1[nH]n(-c2ccccc2)c(=O)c1C=Nc1ccccc1	42	1	-1	-6	-4	0
O=C(c1cc(F)ccc1F)C1CCCN(C(=O)CCN2CCCCO2)C1 (configuration not stated)	43*	2	1	x	2	0
CCc1cc(Cn2nc(-c3ccccc3)cc2C(=O)NCc2cccc(C(F)(F)F)c2)on1	0	1	-5	-17	-4	0
O=C(COC(=O)c1cccc(S(=O)(=O)Nc2ccc(F)cc2)c1)NCCN1C(=O)CSC1=O	0	17*	-5	0	5	0
COc1ccc(S(=O)(=O)N(C)C[C@H]2OCCCC[C@@H](C)Oc3ccc(NS(=O)(=O)c4ccc(F)cc4)cc3C(=O)N([C@H](C)CO)C[C@H]2C)cc1	0	20*	-6	13	2	0
O=C(COC(=O)c1ccccc1C(=O)c1ccc(Cl)cc1)NC(c1ccccc1)c1ccccc1	43*	-3	x	14	0	0
CCC(=O)N1C[C@H](C)[C@H](OC)CN(C)C(=O)c2cc(NC(=O)c3cnccn3)ccc2OC[C@H]1C	0	-1	5	-7	25*	0
